From PubChem
HSV augment – HSV replication enhancement. 0.005% of 220,000 active. HSV replication augmentation in cells, fold increase. maximum fold increase; in the data active = maximum fold increase above about 1.5; tested in PC3 cells
PKD1 kinase inh – inhibitors of human PKD1 kinase. Q15139. PKD1 kinase fluorescence polarization assay. inhibition, % (test concentration not listed). 0.056% of 200,000 active. AID 797; in the data active = inhibition above about 50%
ABCG2 block – blocks JC-1 efflux by human ABCG2 transporter; Q9UNQ0; IgMXP3 cells, flow cytometry; inhibition, % at 6.6 µM; 0.1% of 190,000 active;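 active = inhibition above 80%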;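 note: 0% = DMSO and 100% = nicardipine control wells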
Target sequence (Q9UNQ0 whole entry, looked up): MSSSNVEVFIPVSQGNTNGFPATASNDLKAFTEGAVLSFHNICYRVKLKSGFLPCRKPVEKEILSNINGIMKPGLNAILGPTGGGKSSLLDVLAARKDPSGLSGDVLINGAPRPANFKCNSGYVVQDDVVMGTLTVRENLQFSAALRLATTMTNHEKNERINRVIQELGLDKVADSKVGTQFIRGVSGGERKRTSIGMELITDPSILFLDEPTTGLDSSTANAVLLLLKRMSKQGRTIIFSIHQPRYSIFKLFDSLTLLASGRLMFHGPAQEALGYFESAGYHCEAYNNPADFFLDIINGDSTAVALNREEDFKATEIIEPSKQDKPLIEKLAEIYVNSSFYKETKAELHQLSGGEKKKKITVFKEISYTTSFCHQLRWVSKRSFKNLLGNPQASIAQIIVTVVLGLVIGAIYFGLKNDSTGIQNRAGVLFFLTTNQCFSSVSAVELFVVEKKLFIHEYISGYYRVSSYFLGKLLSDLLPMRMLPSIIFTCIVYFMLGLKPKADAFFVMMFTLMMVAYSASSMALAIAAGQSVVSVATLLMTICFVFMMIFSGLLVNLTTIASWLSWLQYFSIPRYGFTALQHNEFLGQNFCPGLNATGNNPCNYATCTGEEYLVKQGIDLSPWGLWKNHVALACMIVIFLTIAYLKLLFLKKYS
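Test system: IgMXP3 (ABCG2) plus far-red-tagged CCRF-Adr (ABCB1) cells. Reagent: JC-1 dye as substrate. Timing: 10 min exposure at 25 °C with rotation, no wash. Measured by: flow cytometric JC-1 green MFI at 530 nm. Read-out: percent efflux inhibition, scaled nicardipine 100% to DMSO 0%. Control set: nicardipine and DMSO wells.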
NCF1 inh – p47phox (human) inhibition | P14598 | 0.53% of 220,000 active | inhibition, % at 24.7 µM | AID 1274 | p47phox/p22phox peptide binding, fluorescence polarization, 2 h;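 active = inhibition above about 30%, limit read from the data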;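 note: 0% = p47phox with labelled peptide and 100% = labelled peptide alone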
PHOSPHO1 inh – PHOSPHO1 (human) inhibition. 1.1% of 290,000 active. inhibition, % at 13.3 µM. Q8TCT1. recombinant PHOSPHO1, absorbance phosphatase assay. AID 1565; in the data active = inhibition above about 60%
ABCB1 inh – human ABCB1 inhibition, ABCG2 as counter-screen; P08183; AID 1326; 0.067% of 190,000 active; CCRF-Adr cells, JC-1 efflux, flow cytometry; inhibition, % at 6.6 µM; in the data active = inhibition above about 40%;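 note: 0% = vehicle and 100% = reference inhibitor; higher value means more JC-1 retained so stronger ABCB1 efflux block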
* hit, by the source's call; i = inactive; . = no result shown. A selection: hits, their analogues and other compounds. The true share with any hit is near 1.6%.

SMILES	HSV augment	PKD1 kinase inh	ABCG2 block	NCF1 inh	PHOSPHO1 inh	ABCB1 inh
Cc1cc(C)c(NC(=O)c2cc3c(nc4sccn43)s2)c(C)c1	i	-1	19	-4	71*	3
Cc1cc(=O)[nH]c(N=N/C(=N/Nc2ccccc2C)c2ccccc2)n1	i	6	.	-21	92*	.
Nc1scc2c(C(=O)N/N=C/c3ccc(Cl)cc3)nn(-c3ccccc3)c(=O)c12	i	2	1	-12	101*	0
Cc1cc(C)c(N=Cc2c(O)n(-c3nccs3)c(=O)c3ccccc23)c(C)c1	i	-4	11	-75	6	4
CC1CCCCN1c1ncnc(N)c1[N+](=O)[O-] (stereo not drawn)	i	-2	2	10	20	0
CN1CCN(C(=O)c2ccc3c(=O)n(Cc4ccco4)c(=S)[nH]c3c2)CC1	i	0	1	-12	69*	1
CN(c1nc2ccccc2nc1Cl)S(=O)(=O)c1ccccc1	.	.	.	.	22	.
NC(=O)CSc1nc2scc(-c3ccc(Cl)cc3)c2c(=O)n1Cc1ccccc1	i	1	9	-12	3	2
CCC(C)[C@@H](NC(=O)OC(C)(C)C)c1nnc(S(=O)(=O)Cc2cccc(C)c2)o1 (stereo partly drawn)	i	0	1	60*	-12	0
N#CCCn1cc(/C=N/O)c(-c2ccc(Cl)cc2)n1	i	-9	7	0	52	1
COc1ccc(C(=O)NCc2nnc(SCC(=O)Nc3nc4ccc(C)cc4s3)o2)cc1OC	i	0	2	-12	6	0
O=C(CC1Sc2ncnn2C1=O)Nc1ccccc1 (stereo not drawn)	i	-7	-2	5	94*	-1
CCn1c(-c2c[nH]c3ccccc23)n[nH]c1=S	i	-1	-1	-3	79*	0
COc1ccc(C2NN=C(c3ccc(C)cc3)S2)cc1 (stereo not drawn)	.	.	.	.	22	.
Cn1cc(SCC(=O)Nc2ccc3c(c2)OCO3)c2ccccc21	i	11	1	-9	72*	0
CNc1cccccc1=S	i	8	-1	19	76*	0
CCN(CC)C(=O)CN1CCN(Cc2ccc3c(c2)OCO3)CC1	.	.	.	.	28	.
CCc1ccc(NC(=S)Nc2cccc3cnccc23)cc1	i	-3	2	-4	44	0
Cc1cc(OCCN2CCCC2)ccc1[N+](=O)[O-]	.	-4	1	-2	-10	.
CC(C)c1ccc(OCC(=O)NC2CC(C)(C)NC(C)(C)C2)c(Br)c1	.	.	.	.	-21	.
Cc1ccc2nc(SCC(=O)c3cc(C)n(C)c3C)[nH]c2c1	i	11	2	-18	71*	0
Cc1cc(C)nc(SCC(=O)N/N=C/c2cccs2)n1	i	-4	9	-5	14	0
Cc1cc(N)ccc1N1CCCC1	i	-14	4	97*	2	0
Cc1c(Cl)cn2c(=O)cc(CN(C)Cc3nc4ccccc4c(=O)[nH]3)nc2c1Cl	i	11	9	0	6	6
CC(Oc1ccc2c3c(c(=O)oc2c1)CCCC3)C(=O)NC1CC(C)(C)NC(C)(C)C1 (stereo not drawn)	.	.	.	.	47	.
SMILES	HSV augment	PKD1 kinase inh	ABCG2 block	NCF1 inh	PHOSPHO1 inh	ABCB1 inh
CCOc1ccc(N/C(=C(/C(Cl)=C(Cl)Cl)[N+](=O)[O-])n2cncn2)cc1	i	-1	-2	-11	20	-1
CN(C)c1ccc(/C=N/n2c(COc3ccccc3)n[nH]c2=S)cc1	i	1	-2	0	79*	-1
CCCCCCCCCC[n+]1cccc2c3ccccc3ccc21	i	1	0	50*	-8	0
CCN1CCc2c(sc(NC(=O)c3ccc4ccccc4c3)c2C(N)=O)C1	.	.	.	.	33	.
O=C(CSc1nnc([C@@H]2CCCN2)o1)c1ccc(Cl)cc1	i	-7	2	-8	74*	0
Cc1ccc(N2C(=O)CC(Sc3ncn[nH]3)C2=O)cc1C (stereo not drawn)	i	-3	1	1	105*	0
N#Cc1cccc(NC(=O)Cn2c3[n+](c4ccc(C(F)(F)F)cc42)CCCCC3)c1	i	1	0	-5	-9	0
COc1ccc(-n2c(COc3ccccc3)nnc2SCC(N)=O)cc1	i	7	2	4	72*	0
Cc1ccc(C2CC(C(F)(F)F)n3nc(C(=O)NCCN4CCOCC4)cc3N2)cc1 (stereo not drawn)	i	-3	-1	-8	25	0
